Reference: ChEMBL document CHEMBL1133453, “Further studies on nociceptin-related peptides: discovery of a new chemical template with antagonist activity on the nociceptin receptor” (J Med Chem, 2000)
Blank lines part the entries; values can stand above or below the compound they belong to. Calls of active or inactive are those of the source. The calls are words filed in the database; no cut-off is given here. Numbered stars: 1 amine (or outer) side, 2 acyl side, 3 side chain; on linkers, the order of the positions; unused ones are H or OH. Square brackets hold non-standard residues; d marks the D form. Peptide text beside a SMILES is read from it. X4 = Cc1ccc(C[C@H](N)CN(CC(=O)[*:2])[*:1])cc1; X2 = N[C@@H](Cc1ccccc1)CN(CC(=O)[*:2])[*:1]; X3 = N[C@@H](CC1CCCCC1)CN(CC(=O)[*:2])[*:1]; Nphe = O=C(O)CNCc1ccccc1

How the values were obtained:
[1] = species: Mus musculus; assay: Compound was tested for the antagonistic activity on mouse vas deferens using NC(1-13)NH2 as agonist; NA means Inactive up to 10 uM; assay type: functional, organism-based
In short: (§1)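 Electrically stimulated mouse vas deferens (Mg2+-free Krebs, 33 °C, 0.1 Hz, 1-ms pulses). Antagonist at 10 µM added 15 min before a cumulative NC(1-13)NH2 concentration-response curve. pKB calculated with the Gaddum-Schild equation, assuming a slope of 1, from the concentration ratio. Mean of at least 3 experiments, with 95% confidence limits.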

[2] = target: Nociceptin receptor (Mus musculus, UniProt P35377); assay: Affinity to nociceptin receptors on mouse forebrain membranes by [3H]NC-NH2 displacement.
Sequence of Nociceptin receptor (P35377 whole entry): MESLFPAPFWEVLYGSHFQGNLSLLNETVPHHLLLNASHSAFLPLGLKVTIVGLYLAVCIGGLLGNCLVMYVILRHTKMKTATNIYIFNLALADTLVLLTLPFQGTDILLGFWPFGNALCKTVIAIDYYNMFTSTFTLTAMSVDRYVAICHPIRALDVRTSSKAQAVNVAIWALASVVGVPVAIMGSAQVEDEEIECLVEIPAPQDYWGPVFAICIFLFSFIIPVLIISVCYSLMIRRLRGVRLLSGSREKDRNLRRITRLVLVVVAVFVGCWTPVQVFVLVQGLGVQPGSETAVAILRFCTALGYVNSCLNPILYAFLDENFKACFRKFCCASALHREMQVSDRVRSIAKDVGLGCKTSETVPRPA
In short: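 Forebrain membranes from male Swiss mice (25-30 g), homogenized in 50 mM Tris HCl, 2 mM EDTA, 100 µM PMSF, pH 7.4, then preincubated 30 min at 37 °C. Bound ligand separated by GF/C filtration. Ki obtained by nonlinear least-squares fitting.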

[3] = species: Mus musculus; assay: Potency (Emax) against electrically evoked contraction (twitch response) in mouse vas deferens; NA means Inactive up to 10 uM; assay type: functional, organism-based
In short: (§2)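 Mouse vas deferens held in Mg2+-free Krebs at 33 °C under 0.3 g resting tension. Field stimulation through platinum electrodes with supramaximal 1-ms pulses at 0.1 Hz, twitches recorded isotonically. After about 2 h equilibration, cumulative concentration-response curves built in 0.5 log steps up to 10 µM. pEC50 taken as the concentration giving half-maximal effect. Mean of at least 3 experiments.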

[4] = species: Mus musculus; assay: Compound was tested for agonistic activity against electrically evoked contraction (twitch response) in mouse vas deferens; NA means Inactive up to 10 uM; assay type: functional, organism-based; in short: as §2
[5] = species: Mus musculus; assay: Potency (Emax) against electrically evoked contraction (twitch response) in mouse vas deferens; assay type: functional; in short: as §2
[6] = species: Mus musculus; assay: Compound was tested for agonistic activity against electrically evoked contraction (twitch response) in mouse vas deferens; assay type: functional, organism-based; in short: as §2
[7] = species: Mus musculus; assay: Compound was tested for the antagonistic activity on mouse vas deferens using NC(1-13)NH2 as agonist; assay type: functional; in short: as §1

Structure (SMILES): CC(C)CNCC(=O)NCC(=O)NCC(=O)N[C@@H](Cc1ccccc1)C(=O)N[C@H](C(=O)NCC(=O)N[C@@H](C)C(=O)N[C@@H](CCCN=C(N)N)C(=O)N[C@@H](CCCCN)C(=O)N[C@@H](CO)C(=O)N[C@@H](C)C(=O)N[C@@H](CCCN=C(N)N)C(=O)N[C@@H](CCCCN)C(N)=O)[C@@H](C)O
pKB [1]: inactive
Ki [2]: 2510 nM
Emax [3]: inactive
Log EC50 [4]: inactive

Structure (SMILES): Cc1ccc(CNCC(=O)NCC(=O)NCC(=O)N[C@@H](Cc2ccccc2)C(=O)N[C@H](C(=O)NCC(=O)N[C@@H](C)C(=O)N[C@@H](CCCN=C(N)N)C(=O)N[C@@H](CCCCN)C(=O)N[C@@H](CO)C(=O)N[C@@H](C)C(=O)N[C@@H](CCCN=C(N)N)C(=O)N[C@@H](CCCCN)C(N)=O)[C@@H](C)O)cc1
pKB [1]: inactive
Ki [2]: 2510 nM
Emax [3]: inactive
Log EC50 [4]: inactive

EC50 [6]: 15.8 nM
Structure (SMILES): C[C@H](NC(=O)CNC(=O)[C@@H](NC(=O)[C@H](Cc1ccccc1)NC(=O)CNC(=O)CNC(=O)[C@@H](N)Cc1ccccc1)[C@@H](C)O)C(=O)N[C@@H](CCCNC(=N)N)C(=O)N[C@@H](CCCCN)C(=O)N[C@@H](CO)C(=O)N[C@@H](C)C(=O)N[C@@H](CCCNC(=N)N)C(=O)N[C@@H](CCCCN)C(N)=O
Emax [5]: -84%

Structure (SMILES): C[C@H](NC(=O)CNC(=O)[C@@H](NC(=O)[C@H](Cc1ccccc1)NC(=O)CNC(=O)CNC(=O)[C@@H](N)CC1CCCCC1)[C@@H](C)O)C(=O)N[C@@H](CCCN=C(N)N)C(=O)N[C@@H](CCCCN)C(=O)N[C@@H](CO)C(=O)N[C@@H](C)C(=O)N[C@@H](CCCN=C(N)N)C(=O)N[C@@H](CCCCN)C(N)=O
Emax [5]: -84%
EC50 [6]: 12.6 nM
Ki [2]: 1 nM

Structure (SMILES): C[C@H](NC(=O)CNC(=O)[C@@H](NC(=O)[C@H](Cc1ccccc1)NC(=O)CNC(=O)CNC(=O)[C@@H](N)Cc1ccccc1)[C@@H](C)O)C(=O)N[C@@H](CCCN=C(N)N)C(=O)N[C@@H](CCCCN)C(=O)N[C@@H](CO)C(=O)N[C@@H](C)C(=O)N[C@@H](CCCN=C(N)N)C(N)=O (H-FGGFTGARKSAR-NH2)
Emax [5]: -79%
EC50 [6]: 794 nM
Ki [2]: 25.1 nM

Structure (SMILES): CC(C)C[C@H](NC(=O)[C@H](CCCCN)NC(=O)[C@H](CCCN=C(N)N)NC(=O)[C@H](C)NC(=O)[C@H](CO)NC(=O)[C@H](CCCCN)NC(=O)[C@H](CCCN=C(N)N)NC(=O)[C@H](C)NC(=O)CNC(=O)[C@@H](NC(=O)[C@H](Cc1ccccc1)NC(=O)CNC(=O)CNC[C@@H](N)Cc1ccccc1)[C@@H](C)O)C(=O)N[C@@H](C)C(=O)N[C@@H](CC(N)=O)C(=O)N[C@@H](CCC(N)=O)C(N)=O (H-[X2]GFTGARKSARKLANQ-NH2)
pKB [7]: 7
Ki [2]: 20 nM
Emax [3]: inactive
Log EC50 [4]: inactive

Structure (SMILES): C[C@H](NC(=O)CNC(=O)[C@@H](NC(=O)[C@H](Cc1ccccc1)NC(=O)CNC(=O)CNC[C@@H](N)CC1CCCCC1)[C@@H](C)O)C(=O)N[C@@H](CCCN=C(N)N)C(=O)N[C@@H](CCCCN)C(=O)N[C@@H](CO)C(=O)N[C@@H](C)C(=O)N[C@@H](CCCN=C(N)N)C(=O)N[C@@H](CCCCN)C(N)=O (H-[X3]GFTGARKSARK-NH2)
pKB [1]: inactive
Ki [2]: 316 nM
Emax [3]: inactive
Log EC50 [4]: inactive

Structure (SMILES): C[C@H](NC(=O)CNC(=O)[C@@H](NC(=O)[C@H](Cc1ccccc1)NC(=O)CNC(=O)CNC[C@@H](N)Cc1ccccc1)[C@@H](C)O)C(=O)N[C@@H](CCCN=C(N)N)C(=O)N[C@@H](CCCCN)C(=O)N[C@@H](CO)C(=O)N[C@@H](C)C(=O)N[C@@H](CCCN=C(N)N)C(N)=O (H-[X2]GFTGARKSAR-NH2)
pKB [7]: 5.2
Ki [2]: 398 nM
Emax [3]: inactive
Log EC50 [4]: inactive

Structure (SMILES): C[C@H](NC(=O)CNC(=O)[C@@H](NC(=O)[C@H](Cc1ccccc1)NC(=O)CNC(=O)CNC[C@@H](N)Cc1ccccc1)[C@@H](C)O)C(=O)N[C@@H](CCCN=C(N)N)C(=O)N[C@@H](CCCCN)C(N)=O (H-[X2]GFTGARK-NH2)
pKB [7]: 5.1
Ki [2]: > 10000 nM
Emax [3]: inactive
Log EC50 [4]: inactive

Structure (SMILES): C[C@H](NC(=O)CNC(=O)[C@@H](NC(=O)[C@H](Cc1ccccc1)NC(=O)CNC(=O)CNC(=O)CNCc1ccc(O)cc1)[C@@H](C)O)C(=O)N[C@@H](CCCN=C(N)N)C(=O)N[C@@H](CCCCN)C(=O)N[C@@H](CO)C(=O)N[C@@H](C)C(=O)N[C@@H](CCCN=C(N)N)C(=O)N[C@@H](CCCCN)C(N)=O
pKB [1]: inactive
Ki [2]: 3160 nM
Emax [3]: inactive
Log EC50 [4]: inactive

Structure (SMILES): CC(C)C[C@H](NC(=O)[C@H](CCCCN)NC(=O)[C@H](CCCN=C(N)N)NC(=O)[C@H](C)NC(=O)[C@H](CO)NC(=O)[C@H](CCCCN)NC(=O)[C@H](CCCN=C(N)N)NC(=O)[C@H](C)NC(=O)CNC(=O)[C@@H](NC(=O)[C@H](Cc1ccccc1)NC(=O)CNC(=O)CNC(=O)CNCc1ccccc1)[C@@H](C)O)C(=O)N[C@@H](C)C(=O)N[C@@H](CC(N)=O)C(=O)N[C@@H](CCC(N)=O)C(N)=O
pKB [7]: 6.3
Ki [2]: 126 nM
Emax [3]: inactive
Log EC50 [4]: inactive

Log EC50 [4]: inactive
Structure (SMILES): C[C@H](NC(=O)CNC(=O)[C@@H](NC(=O)[C@H](Cc1ccccc1)NC(=O)CNC(=O)CNC(=O)CNCc1ccccc1)[C@@H](C)O)C(=O)N[C@@H](CCCN=C(N)N)C(=O)N[C@@H](CCCCN)C(=O)N[C@@H](CO)C(=O)N[C@@H](C)C(=O)N[C@@H](CCCN=C(N)N)C(=O)N[C@@H](CCCCN)C(N)=O
pKB [7]: 6.4
Emax [3]: inactive

Structure (SMILES): Cc1ccc(C[C@H](N)CNCC(=O)NCC(=O)N[C@@H](Cc2ccccc2)C(=O)N[C@H](C(=O)NCC(=O)N[C@@H](C)C(=O)N[C@@H](CCCN=C(N)N)C(=O)N[C@@H](CCCCN)C(=O)N[C@@H](CO)C(=O)N[C@@H](C)C(=O)N[C@@H](CCCN=C(N)N)C(=O)N[C@@H](CCCCN)C(N)=O)[C@@H](C)O)cc1 (H-[X4]GFTGARKSARK-NH2)
pKB [7]: 5.7
Ki [2]: 631 nM
Emax [3]: inactive
Log EC50 [4]: inactive

Structure (SMILES): C[C@H](NC(=O)CNC(=O)[C@@H](NC(=O)[C@H](Cc1ccccc1)NC(=O)CNC(=O)CNC[C@@H](N)Cc1ccccc1)[C@@H](C)O)C(=O)N[C@@H](CCCN=C(N)N)C(=O)N[C@@H](CCCCN)C(=O)N[C@@H](CO)C(=O)N[C@@H](C)C(=O)N[C@@H](CCCN=C(N)N)C(=O)N[C@@H](CCCCN)C(N)=O (H-[X2]GFTGARKSARK-NH2)
pKB [7]: 6.8
Ki [2]: 10 nM
Emax [3]: inactive
Log EC50 [4]: inactive

Structure (SMILES): C[C@H](NC(=O)CNC(=O)[C@@H](NC(=O)[C@H](Cc1ccccc1)NC(=O)CNC(=O)CNC(=O)[C@@H](N)Cc1ccc(O)cc1)[C@@H](C)O)C(=O)N[C@@H](CCCN=C(N)N)C(=O)N[C@@H](CCCCN)C(=O)N[C@@H](CO)C(=O)N[C@@H](C)C(=O)N[C@@H](CCCN=C(N)N)C(=O)N[C@@H](CCCCN)C(N)=O (H-YGGFTGARKSARK-NH2)
Emax [5]: -89%
EC50 [6]: 25.1 nM
Ki [2]: 3.98 nM

Structure (SMILES): C[C@H](NC(=O)CNC(=O)[C@@H](NC(=O)[C@H](Cc1ccccc1)NC(=O)CNC(=O)CNC(=O)CNCc1ccccc1)[C@@H](C)O)C(=O)N[C@@H](CCCN=C(N)N)C(=O)N[C@@H](CCCCN)C(=O)N[C@@H](CO)C(=O)N[C@@H](C)C(=O)N[C@@H](CCCN=C(N)N)C(N)=O (H-[Nphe]GGFTGARKSAR-NH2)
pKB [1]: inactive
Ki [2]: 3160 nM
Emax [3]: inactive
Log EC50 [4]: inactive

Structure (SMILES): C[C@H](NC(=O)CNC(=O)[C@@H](NC(=O)[C@H](Cc1ccccc1)NC(=O)CNC(=O)CNC(=O)[C@@H](N)Cc1ccccc1)[C@@H](C)O)C(=O)N[C@@H](CCCN=C(N)N)C(=O)N[C@@H](CCCCN)C(N)=O (H-FGGFTGARK-NH2)
pKB [1]: inactive
Ki [2]: > 10000 nM
Emax [3]: inactive
Log EC50 [4]: inactive

Structure (SMILES): Cc1ccc(C[C@H](N)C(=O)NCC(=O)NCC(=O)N[C@@H](Cc2ccccc2)C(=O)N[C@H](C(=O)NCC(=O)N[C@@H](C)C(=O)N[C@@H](CCCN=C(N)N)C(=O)N[C@@H](CCCCN)C(=O)N[C@@H](CO)C(=O)N[C@@H](C)C(=O)N[C@@H](CCCN=C(N)N)C(=O)N[C@@H](CCCCN)C(N)=O)[C@@H](C)O)cc1
Emax [5]: -70%
EC50 [6]: 2510 nM
Ki [2]: 200 nM

Structure (SMILES): C[C@H](NC(=O)CNC(=O)[C@@H](NC(=O)[C@H](Cc1ccccc1)NC(=O)CNC(=O)CNC(=O)CNCC1CCCCC1)[C@@H](C)O)C(=O)N[C@@H](CCCN=C(N)N)C(=O)N[C@@H](CCCCN)C(=O)N[C@@H](CO)C(=O)N[C@@H](C)C(=O)N[C@@H](CCCN=C(N)N)C(=O)N[C@@H](CCCCN)C(N)=O
pKB [1]: inactive
Ki [2]: 2510 nM
Emax [3]: inactive
Log EC50 [4]: inactive

Structure (SMILES): CC(C)C[C@H](N)C(=O)NCC(=O)NCC(=O)N[C@@H](Cc1ccccc1)C(=O)N[C@H](C(=O)NCC(=O)N[C@@H](C)C(=O)N[C@@H](CCCN=C(N)N)C(=O)N[C@@H](CCCCN)C(=O)N[C@@H](CO)C(=O)N[C@@H](C)C(=O)N[C@@H](CCCN=C(N)N)C(=O)N[C@@H](CCCCN)C(N)=O)[C@@H](C)O (H-LGGFTGARKSARK-NH2)
Emax [5]: -80%
EC50 [6]: 25.1 nM
Ki [2]: 2.51 nM
